The source made the active and inactive calls. No cut-off for these calls is given here.
What was measured:
Moraxella catarrhalis [1] = experiment: Antibacterial activity against beta-lactamase producing Moraxella catarrhalis isolate 4 at 10 ug/disc after overnight incubation by disc diffusion assay; assay type: functional; conditions: for zone of inhibition at 10 µg/disc: read-out: IZ
In short: (§1)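 Isolates were held at −80 °C. Five colonies were suspended in Mueller-Hinton broth to a 0.5 McFarland density and swabbed onto MH agar. Discs carried 10 μg compound, applied in methanol and dried at room temperature. Plates were incubated overnight at 37 °C, and the zone of inhibition was measured in mm from the disc edge. Controls were methanol-only and penicillin discs. Run blinded, in triplicate.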

Moraxella catarrhalis [2] = experiment: Antibacterial activity against beta-lactamase producing Moraxella catarrhalis isolate 3 at 10 ug/disc after overnight incubation by disc diffusion assay; assay type: functional; in short: as §1
Moraxella catarrhalis [3] = experiment: Antibacterial activity against beta-lactamase producing Moraxella catarrhalis isolate 5 at 10 ug/disc after overnight incubation by disc diffusion assay; assay type: functional; conditions: for zone of inhibition at 10 µg/disc: read-out: IZ; in short: as §1
Pseudomonas aeruginosa [4] = experiment: Antibacterial activity against non-beta-lactamase producing Pseudomonas aeruginosa ATCC 27853 after 48 hrs by microdilution broth method; assay type: functional, organism-based
In short: (§2)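 Broth microdilution followed CLSI guidelines. Compound was dissolved in 95% ethanol, diluted at least 10-fold into Mueller-Hinton broth, then serially two-fold diluted from 500 to 15.6 μg/mL. Actively growing culture was added at 5 × 10^5 cells/mL. Plates ran 48 h at 37 °C, scored for visible growth at 24 and 48 h. MIC was the lowest concentration without growth. For MBC, 10 μL from each clear well was plated on MH agar. Controls were ethanol and penicillin. Triplicate.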

Moraxella catarrhalis [5] = experiment: Antibacterial activity against beta-lactamase producing Moraxella catarrhalis isolate 1 at 10 ug/disc after overnight incubation by disc diffusion assay; assay type: functional; conditions: for zone of inhibition at 10 µg/disc: read-out: IZ; in short: as §1
Escherichia coli [6] = experiment: Antibacterial activity against non-beta-lactamase producing Escherichia coli ATCC 25922 after 48 hrs by microdilution broth method; assay type: functional, organism-based; in short: as §2
Moraxella catarrhalis [7] = experiment: Antibacterial activity against beta-lactamase producing Moraxella catarrhalis isolate 2 at 10 ug/disc after overnight incubation by disc diffusion assay; assay type: functional; conditions: for zone of inhibition at 10 µg/disc: read-out: IZ; in short: as §1
Enterococcus faecalis [8] = experiment: Antibacterial activity against non-beta-lactamase producing Enterococcus faecalis ATCC 29212 after 48 hrs by microdilution broth method; assay type: functional, organism-based; in short: as §2
Enterococcus faecalis [9] = experiment: Antibacterial activity against non-beta-lactamase producing Enterococcus faecalis ATCC 29212 at 10 ug/disc after overnight incubation by disc diffusion assay; assay type: functional, organism-based; in short: as §1
Staphylococcus aureus [10] = experiment: Antibacterial activity against non-beta-lactamase producing Staphylococcus aureus ATCC 25923 after 48 hrs by microdilution broth method; assay type: functional, organism-based; in short: as §2
Escherichia coli [11] = experiment: Antibacterial activity against non-beta-lactamase producing Escherichia coli ATCC 25922 at 10 ug/disc after overnight incubation by disc diffusion assay; assay type: functional, organism-based; in short: as §1
Pseudomonas aeruginosa [12] = experiment: Antibacterial activity against non-beta-lactamase producing Pseudomonas aeruginosa ATCC 27853 at 10 ug/disc after overnight incubation by disc diffusion assay; assay type: functional, organism-based; in short: as §1
Staphylococcus aureus [13] = experiment: Antibacterial activity against non-beta-lactamase producing Staphylococcus aureus ATCC 25923 at 10 ug/disc after overnight incubation by disc diffusion assay; assay type: functional, organism-based; in short: as §1
[14] = tested on: Mycobacterium tuberculosis; experiment: Antimycobacterial activity against wild type Mycobacterium tuberculosis H37Rv at 200 ug/ml by Alamar blue assay; assay type: functional, organism-based
Moraxella catarrhalis [15] = experiment: Antibacterial activity against beta-lactamase producing Moraxella catarrhalis isolate 2 at 500 ug/ml after overnight incubation by disc diffusion assay; assay type: functional, organism-based
Moraxella catarrhalis [16] = experiment: Antibacterial activity against beta-lactamase producing Moraxella catarrhalis isolate 6 at 500 ug/ml after overnight incubation by disc diffusion assay; assay type: functional, organism-based
Moraxella catarrhalis [17] = experiment: Antibacterial activity against beta-lactamase producing Moraxella catarrhalis isolate 4 at 500 ug/ml after overnight incubation by disc diffusion assay; assay type: functional, organism-based
Moraxella catarrhalis [18] = experiment: Antibacterial activity against beta-lactamase producing Moraxella catarrhalis isolate 3 at 500 ug/ml after overnight incubation by disc diffusion assay; assay type: functional, organism-based
Moraxella catarrhalis [19] = experiment: Antibacterial activity against beta-lactamase producing Moraxella catarrhalis isolate 5 at 500 ug/ml after overnight incubation by disc diffusion assay; assay type: functional, organism-based

| SMILES | inhibition zone (IZ) (Moraxella catarrhalis [2]) | Activity (Pseudomonas aeruginosa [4]) | Activity (Escherichia coli [6]) | Activity (Enterococcus faecalis [8]) | Activity (Enterococcus faecalis [9]) | Activity (Staphylococcus aureus [10]) | Activity (Escherichia coli [11]) | Activity (Pseudomonas aeruginosa [12]) | Activity (Staphylococcus aureus [13]) | antimycobacterial activity (active/not active) [14] | antibacterial activity (active/not active) (Moraxella catarrhalis [15]) | antibacterial activity (active/not active) (Moraxella catarrhalis [16]) | antibacterial activity (active/not active) (Moraxella catarrhalis [17]) | antibacterial activity (active/not active) (Moraxella catarrhalis [18]) | antibacterial activity (active/not active) (Moraxella catarrhalis [19]) | inhibition zone (IZ) (Moraxella catarrhalis [1]) | inhibition zone (IZ) (Moraxella catarrhalis [7]) | also measured |
| --- | --- | --- | --- | --- | --- | --- | --- | --- | --- | --- | --- | --- | --- | --- | --- | --- | --- | --- |
| CCC(C=O)(CC)SSC(C=O)(CC)CC | inactive | inactive | inactive | inactive | inactive | inactive | inactive | inactive | inactive |  |  |  |  |  |  |  |  | zone of inhibition at 10 µg/disc (Moraxella catarrhalis [1]): 5 mm; zone of inhibition at 10 µg/disc (Moraxella catarrhalis [3]): 10 mm; zone of inhibition at 10 µg/disc (Moraxella catarrhalis [5]): 10 mm; zone of inhibition at 10 µg/disc (Moraxella catarrhalis [7]): 10 mm |
| O=C1CC(Sc2ccc(S)cc2)N1S(=O)(=O)O (racemic) |  | inactive | inactive | inactive | inactive | inactive | inactive | inactive | inactive | Active | Active | Active | Active | Active | Active |  |  |  |
| O=C1CC(Sc2ccccc2)N1S(=O)(=O)O (racemic) | inactive | inactive | inactive | inactive | inactive | inactive | inactive | inactive | inactive |  |  |  |  |  |  | inactive | inactive | inhibition zone (IZ) (Moraxella catarrhalis [3]): inactive; inhibition zone (IZ) (Moraxella catarrhalis [5]): inactive |
| CCC(S)(CC)CO | inactive | inactive | inactive | inactive | inactive | inactive | inactive | inactive | inactive |  |  |  |  |  |  |  |  | zone of inhibition at 10 µg/disc (Moraxella catarrhalis [1]): 3 mm; zone of inhibition at 10 µg/disc (Moraxella catarrhalis [3]): 12 mm; zone of inhibition at 10 µg/disc (Moraxella catarrhalis [5]): 5 mm; zone of inhibition at 10 µg/disc (Moraxella catarrhalis [7]): 3 mm |
| CCOC(=O)CN1C(=O)C(OC)C1C(CC)(CC)SSC(C=O)(CC)CC (racemic) | inactive | inactive | inactive | inactive | inactive | inactive | inactive | inactive | inactive | Active | Active | Active | Active | Active | Active | inactive | inactive | zone of inhibition at 10 µg/disc (Moraxella catarrhalis [3]): 3 mm; zone of inhibition at 10 µg/disc (Moraxella catarrhalis [5]): 20 mm |
| CCOC(=O)CN1C(=O)C(OC)C1C(C)(C)SSC (racemic) | inactive | inactive | inactive | inactive | inactive | inactive | inactive | inactive | inactive | Active | Active | Active | Active | Active | Active | inactive | inactive | inhibition zone (IZ) (Moraxella catarrhalis [3]): inactive; inhibition zone (IZ) (Moraxella catarrhalis [5]): inactive |
| O=C1CC(Sc2ccccc2)N1 (racemic) | inactive | inactive | inactive | inactive | inactive | inactive | inactive | inactive | inactive | inactive | inactive | inactive | inactive | inactive | inactive | inactive | inactive | inhibition zone (IZ) (Moraxella catarrhalis [3]): inactive; inhibition zone (IZ) (Moraxella catarrhalis [5]): inactive |
| O=C1CC(SCCCO)N1 (racemic) |  | inactive | inactive | inactive | inactive | inactive | inactive | inactive | inactive | inactive | inactive | inactive | inactive | inactive | inactive |  |  |  |
| O=C1CC(SCCO)N1 (racemic) |  | inactive | inactive | inactive | inactive | inactive | inactive | inactive | inactive | inactive | inactive | inactive | inactive | inactive | inactive |  |  |  |
| Nc1ccc(SC2CC(=O)N2)cc1 (racemic) |  | inactive | inactive | inactive | inactive | inactive | inactive | inactive | inactive | Active | Active | Active | Active | Active | Active |  |  |  |
| CCOC(=O)CN1C(=O)C(OC)C1C(S)(CC)CC (racemic) |  | inactive | inactive | inactive | inactive | inactive | inactive | inactive | inactive | inactive | inactive | inactive | inactive | inactive | inactive |  |  |  |
